How the values were obtained:
Type in all cases: cell-based, human
MCF-7/ADR cells = assay: Dox efflux assay
Procedure, shortened: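 MCF-7/ADR and MCF-7 cells, in RPMI-1640 with 10% FBS and penicillin/streptomycin (1 μg/mL doxorubicin added to maintain the ADR line), loaded with test compound (10 µg/mL Dox equivalent) for 4 h. Washed, then chased in fresh drug-free medium for 2 or 4 h at 37 °C. Collected and PBS-washed; retained Dox read by flow cytometry. Efflux ratio from retained versus initial uptake; mean ± SD, n=3.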

[1] = tested on: mitochondria of HeLa cells; assay: Mitochondria targeting, quantification in isolated mitochondria; settings: 10 μg/mL Dox equivalent, flow cytometry, n=3
Procedure, shortened: (§1)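 HeLa cells (DMEM) or MCF-7 cells (RPMI-1640), both with 10% FBS, grown at 37 °C, 5% CO2 and treated in 12-well plates with test compound (10 μg/mL Dox equivalent). Collected into mitochondria extraction reagent on ice for 10 min, then homogenised. Spun at 600×g for 10 min; supernatant spun at 11,000×g for 10 min. Pelleted mitochondria analysed for Dox by flow cytometry.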

[2] = tested on: mitochondria of MCF-7 cells; assay: as above; settings: 10 μg/mL Dox equivalent, flow cytometry, n=3
Procedure, shortened: as §1

With COc1cccc2c1C(=O)c1c(O)c3c(c(O)c1C2=O)C[C@@](O)(C(=O)CO)C[C@@H]3O[C@H]1C[C@H](N)[C@H](O)[C@H](C)O1 [Dox, doxorubicin] the “Dox efflux rate in MCF-7/ADR, fold higher than in MCF-7 cells” value (MCF-7/ADR cells; 2 h in drug-free medium after 4 h loading) was 1.74 fold, the “Dox efflux rate in MCF-7/ADR, fold higher than in MCF-7 cells” value (MCF-7/ADR cells; 4 h in drug-free medium after 4 h loading) was 2.08 fold and the mitochondria distribution [1] was under 5%. The mitochondria distribution [2] was under 5%.
